Measurements published in ChEMBL document CHEMBL3525913, “Metabolism-dependent inhibition of CYP3A4 by lapatinib: evidence for formation of a metabolic intermediate complex with a nitroso/oxime metabolite formed via a nitrone intermediate” (Drug Metab Dispos, 2013).

Experiments:
[1] = test system: Liver microsome; assay: Drug level in human liver microsomes treated with lapatinib at 50 uM by LC/MS/MS analysis; type: ADME
How it was run: (§1)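 Lapatinib 50 μM (added in DMSO) incubated 30 min at 37°C in 100 mM potassium phosphate pH 7.4 with HLM 1 mg/mL or recombinant CYP3A4+b5 / CYP3A5+b5 100 pmol/mL. Reaction started with NADPH 1 mM. Protein re-isolated by ultracentrifugation (100,000 x g, 4°C, 60 min), washed (KCl/EDTA), resuspended in phosphate buffer, ±2 mM ferricyanide 10 min 37°C, quenched with acetonitrile, then high-resolution LC/MS profiling.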

[2] = Retention time of the compound by LC/MS/MS analysis relative to lapatinib; type: physicochemical
How it was run: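 Phenyl UPLC column (1.7 μm, 2.1 x 100 mm), 0.1% formic acid in water/acetonitrile, 0.4 mL/min. Gradient: 10% organic for 1 min, to 90% over 13 min, held 0.5 min. Detection by accurate-mass MS. Retention times expressed relative to lapatinib.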

[3] = molecular target: Cytochrome P450 3A4 (Homo sapiens, UniProt P08684); assay: Activity of recombinant CYP3A4 (unknown origin) assessed as compound formation treated with lapatinib at 50 uM by LC/MS/MS analysis; type: ADME; details: recombinant enzyme; how it was run: as §1
[4] = molecular target: Cytochrome P450 3A5 (Homo sapiens, UniProt P20815); assay: Activity of recombinant CYP3A5 (unknown origin) assessed as compound formation treated with lapatinib at 50 uM by LC/MS/MS analysis; type: ADME; details: recombinant enzyme; how it was run: as §1
Sequence of Cytochrome P450 3A5 (P20815 whole entry): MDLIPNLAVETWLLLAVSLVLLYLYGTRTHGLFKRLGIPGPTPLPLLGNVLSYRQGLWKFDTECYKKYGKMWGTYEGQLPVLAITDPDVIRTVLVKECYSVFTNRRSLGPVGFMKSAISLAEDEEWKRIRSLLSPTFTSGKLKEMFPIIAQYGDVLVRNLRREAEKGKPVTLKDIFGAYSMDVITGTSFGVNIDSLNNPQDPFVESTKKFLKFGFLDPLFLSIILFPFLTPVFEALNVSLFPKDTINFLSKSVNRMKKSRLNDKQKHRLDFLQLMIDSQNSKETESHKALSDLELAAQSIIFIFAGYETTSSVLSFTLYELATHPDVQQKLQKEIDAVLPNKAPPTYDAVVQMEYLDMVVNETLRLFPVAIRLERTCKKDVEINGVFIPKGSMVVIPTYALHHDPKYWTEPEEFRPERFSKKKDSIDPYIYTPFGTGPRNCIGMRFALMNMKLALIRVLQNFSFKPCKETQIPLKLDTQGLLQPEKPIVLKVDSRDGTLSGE

Sequence of Cytochrome P450 3A4 (P08684 whole entry): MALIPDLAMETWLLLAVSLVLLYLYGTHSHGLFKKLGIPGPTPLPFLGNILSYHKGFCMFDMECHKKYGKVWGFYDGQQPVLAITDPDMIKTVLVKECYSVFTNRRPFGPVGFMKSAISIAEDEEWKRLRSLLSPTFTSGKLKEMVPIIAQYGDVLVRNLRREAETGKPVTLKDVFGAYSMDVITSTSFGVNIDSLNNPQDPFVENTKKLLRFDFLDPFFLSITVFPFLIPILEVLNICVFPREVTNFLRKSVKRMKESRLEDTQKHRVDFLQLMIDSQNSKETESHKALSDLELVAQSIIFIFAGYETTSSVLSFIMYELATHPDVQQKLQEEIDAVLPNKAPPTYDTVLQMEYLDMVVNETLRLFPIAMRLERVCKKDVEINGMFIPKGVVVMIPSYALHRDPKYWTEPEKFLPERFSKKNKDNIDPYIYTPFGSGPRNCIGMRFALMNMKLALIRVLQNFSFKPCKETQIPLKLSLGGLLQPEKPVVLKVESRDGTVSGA

Drug metabolism [1]: metabolite_detected
Ratio [2]: 0.97
Drug metabolism [3]: metabolite_detected
Drug metabolism [4]: metabolite_detected
Structure (SMILES): NCc1ccc(-c2ccc3ncnc(Nc4ccc(OCc5cccc(F)c5)c(Cl)c4)c3c2)o1
